This test has as its target T1, fMet-Leu-Phe receptor (Homo sapiens, UniProt P21462).
T1 sequence (P21462 whole entry): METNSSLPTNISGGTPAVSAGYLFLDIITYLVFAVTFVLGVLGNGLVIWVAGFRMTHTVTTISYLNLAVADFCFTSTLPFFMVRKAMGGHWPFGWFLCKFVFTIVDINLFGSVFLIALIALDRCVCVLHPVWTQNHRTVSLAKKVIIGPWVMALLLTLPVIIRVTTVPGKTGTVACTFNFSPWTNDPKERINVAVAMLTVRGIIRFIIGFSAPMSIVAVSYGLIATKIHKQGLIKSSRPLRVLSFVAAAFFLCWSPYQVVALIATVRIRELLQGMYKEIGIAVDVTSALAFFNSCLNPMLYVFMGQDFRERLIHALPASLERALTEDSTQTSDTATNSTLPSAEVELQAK
Kind of test: Biased agonist activity at human FPR1 expressed in FlpIn-CHO cells assessed as intracellular calcium mobilization by Fluo-4-AM dye based fluorescence assay. The procedure, abridged:
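Agonist transduction coefficients (Log(τ/KA)) for each signaling output estimated with an extension of the Black-Leff operational model. Values normalized to a reference ligand and to Ca2+ mobilization as reference pathway, giving ΔLog(τ/KA) and Log(bias factors). Data are mean ± SEM of 4 independent experiments, each performed in duplicate.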

For the compound `CCCCC(C(=O)Nc1ccc(Cl)cc1)n1nc(C)cc(Cc2ccccc2OC)c1=O` (stereo unspecified), the EC50 came to 891 nM.

A word on the EC50: it is the concentration that produces a half-maximal response.

Source of the values: BindingDB's records for doi:10.1021/acs.jmedchem.8b01912 (Monash University, 2019).
